Data taken from ChEMBL document CHEMBL4715781, “Exploration of bivalent ligands targeting putative mu opioid receptor and chemokine receptor CCR5 dimerization” (Bioorg Med Chem, 2016).
Calls of active or inactive are those of the source. The rule behind the calls is not given here.

What was measured:
Mu-type opioid receptor [1] = biological target: Mu-type opioid receptor (Homo sapiens, UniProt P35372); assay: Antagonist activity at human MOR transfected in CHO cells co-transfected with Gqi5 assessed as inhibition of DAMGO-induced calcium mobilization incubated for 15 mins prior to DAMGO addition and measured for 90 secs by Fluo-4AM dye based fluorescence analysis; type: functional, cell-based
Chain of Mu-type opioid receptor (Homo sapiens, UniProt P35372) (P35372 whole entry): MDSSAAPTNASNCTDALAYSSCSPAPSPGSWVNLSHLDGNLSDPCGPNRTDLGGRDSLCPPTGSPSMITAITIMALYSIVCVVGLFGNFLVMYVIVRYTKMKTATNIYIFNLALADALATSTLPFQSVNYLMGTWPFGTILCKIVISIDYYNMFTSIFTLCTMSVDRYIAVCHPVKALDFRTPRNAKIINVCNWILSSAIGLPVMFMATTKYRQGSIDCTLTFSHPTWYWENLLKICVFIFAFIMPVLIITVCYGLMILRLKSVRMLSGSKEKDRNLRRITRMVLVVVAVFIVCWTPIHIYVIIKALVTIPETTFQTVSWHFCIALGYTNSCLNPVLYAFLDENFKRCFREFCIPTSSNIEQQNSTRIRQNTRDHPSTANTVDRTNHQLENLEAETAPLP
Procedure, shortened: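 Gqi5-transfected hMOR-CHO cells plated at 20,000/well and used 48 h after transfection. Loaded 30 min with Fluo-4 AM/probenecid in HBSS:HEPES, then ligands added for 15 min. IC50 from non-linear regression of peak heights. Three repeats.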

Mu-type opioid receptor [2] = biological target: Mu-type opioid receptor (Mus musculus, UniProt P42866); assay: Displacement of [3H]NLX from mouse MOR expressed in CHO cell membrane incubated for 90 mins by liquid scintillation spectrophotometry; type: cell membranes
Chain of Mu-type opioid receptor (Mus musculus, UniProt P42866) (P42866 whole entry): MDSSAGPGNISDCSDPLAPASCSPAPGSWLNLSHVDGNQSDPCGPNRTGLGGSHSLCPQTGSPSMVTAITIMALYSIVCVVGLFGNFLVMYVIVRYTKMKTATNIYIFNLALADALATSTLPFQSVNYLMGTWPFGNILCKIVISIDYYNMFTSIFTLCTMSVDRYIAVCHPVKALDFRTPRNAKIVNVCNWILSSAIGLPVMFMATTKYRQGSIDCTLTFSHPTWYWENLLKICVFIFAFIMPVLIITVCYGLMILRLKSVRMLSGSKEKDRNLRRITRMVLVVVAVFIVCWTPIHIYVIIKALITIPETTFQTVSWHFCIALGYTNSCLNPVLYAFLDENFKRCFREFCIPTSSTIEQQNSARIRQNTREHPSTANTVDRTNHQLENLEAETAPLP
Procedure, shortened: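 mMOR-CHO membranes incubated 90 min at 30 °C with 2 nM [3H]naloxone and varying unlabeled ligand. Bound ligand collected by rapid GF-B filtration with 3 ice-cold Tris washes and counted by scintillation (45% efficiency). Competitor IC50 used to derive Ki. At least three independent experiments.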

[3] = biological target: T1, C-C chemokine receptor type 5 (Homo sapiens, UniProt P51681); assay: Agonist activity at CCR5 receptor in human MOLT4 cells transfected with Gqi5 assessed as calcium mobilization incubated for 15 mins by Fluo-4AM dye based fluorescence analysis; type: functional, cell-based; conditions: MOLT-4
Procedure, shortened: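 CCR5-MOLT-4 cells transfected with Gqi5, tested 48 h post-transfection at 25,000 cells/well in 50:1 HBSS:HEPES buffer. Fluo-4 AM with probenecid loaded for 45 min, then varying ligand concentrations added for 15 min. Fluorescence at 494/516 nm read for 120 s, with buffer alone added at 16 s in place of RANTES. Peak height taken as agonism read-out.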
Target sequence in this assay (P51681 whole entry, looked up): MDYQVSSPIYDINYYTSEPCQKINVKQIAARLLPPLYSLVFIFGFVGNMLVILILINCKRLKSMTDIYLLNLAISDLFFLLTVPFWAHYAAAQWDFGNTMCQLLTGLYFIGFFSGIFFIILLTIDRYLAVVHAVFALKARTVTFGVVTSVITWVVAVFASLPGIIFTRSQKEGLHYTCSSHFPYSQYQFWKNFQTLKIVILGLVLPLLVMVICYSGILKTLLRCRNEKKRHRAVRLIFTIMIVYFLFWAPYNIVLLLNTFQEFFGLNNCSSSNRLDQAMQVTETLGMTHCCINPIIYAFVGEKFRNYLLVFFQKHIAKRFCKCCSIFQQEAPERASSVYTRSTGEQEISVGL

[4] = biological target: T1, C-C chemokine receptor type 5; assay: Antagonist activity at CCR5 receptor in human MOLT4 cells transfected with Gqi5 assessed as inhibition of RANTES-induced calcium mobilization incubated for 15 mins prior to RANTES addition and measured for 120 secs by Fluo-4AM dye based fluorescence analysis; type: functional, cell-based, MOLT-4
Procedure, shortened: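 CCR5-MOLT-4 cells transfected with Gqi5, assayed 48 h later at 25,000 cells/well. Fluo-4 AM/probenecid loading for 45 min, then ligands for 15 min. IC50 from non-linear regression of peak heights. Three repeats.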
Target sequence in this assay (P51681 whole entry): as the sequence (P51681 whole entry, looked up) above

[5] = test system: Human immunodeficiency virus 1; assay: Antiviral activity against HIV-1 BAL infected in human macrophages assessed as reduction in p24 production at 1 uM treated for 1 hr prior to viral infection and measured after 5 days by ELISA; type: functional, organism-based; conditions: Macrophage, time 5.0 day
Procedure, shortened: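 Macrophages derived from PBMCs with M-CSF (100 ng/mL) for 6 days, plated at 1 × 10^5 cells/mL and stimulated 48 h with IL-2/PHA. Polybrene for 30 min, compound (10–1000 nM) for 1 h before HIV-1 BaL (p24 1000 pg/mL). p24 in supernatant and lysate measured by ELISA 5 days post-infection. ANOVA with Dunnett's test.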

[6] = test system: Human immunodeficiency virus 1; assay: Antiviral activity against HIV-1 BAL infected in human PBMC assessed as reduction in p24 production at 1 uM treated for 1 hr prior to viral infection and measured after 5 days by ELISA; type: functional, organism-based; conditions: time 5.0 day
Procedure, shortened: (§1)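 Ficoll-isolated human PBMCs plated at 1 × 10^5 cells/mL and stimulated 48 h with IL-2 (100 ng/mL) and PHA (5 µg/mL). Then polybrene (2 µg/mL) for 30 min, compound at 10, 100 or 1000 nM for 1 h, and infection with R5-tropic HIV-1 BaL (p24 1000 pg/mL). Supernatant and RIPA lysate p24 measured by ELISA at day 5. Dunnett's test against infection alone.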

[7] = test system: Human immunodeficiency virus 1; assay: Antiviral activity against HIV-1 BAL infected in human astrocytes assessed as reduction in p24 production at 10 to 1000 nM treated for 1 hr prior to viral infection and measured after 5 days by ELISA; type: functional, organism-based; conditions: Astrocyte, dose 10-1000 nM, time 5.0 day
Procedure, shortened: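 Primary human astrocytes plated at 1 × 10^5 cells/mL and stimulated 48 h with IL-2 (100 ng/mL) and PHA (5 µg/mL). Polybrene for 30 min, then compound at 10, 100, 1000 nM for 1 h before infection with HIV-1 BaL (p24 1000 pg/mL). p24 ELISA on supernatants and lysates at day 5.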

[8] = test system: Human immunodeficiency virus 1; assay: Antiviral activity against HIV-1 BAL infected in human PBMC assessed as reduction in p24 production at 10 to 1000 nM treated for 1 hr prior to viral infection and measured after 5 days by ELISA; type: functional, organism-based; conditions: dose 10-1000 nM, time 5.0 day; procedure, shortened: as §1
[9] = biological target: C-C chemokine receptor type 5 (Macaca mulatta, UniProt P61813); assay: Displacement of [125I]MIP-1alpha from CCR5 receptor in rhesus monkey membrane incubated for 120 mins by liquid scintillation counting analysis; type: cell membranes, Cell membrane
[10] = test system: Human immunodeficiency virus 1; assay: Antiviral activity against HIV-1 SF162 infected in human astrocytes assessed as reduction in viral invasion by measuring decrease in Tat protein expression at 100 nM co-treated with morphine prior to viral infection and measured after 18 hrs by luciferase based assay; type: functional, organism-based; conditions: Astrocyte
Procedure, shortened: (§2)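 Primary human astrocytes in 24-well plates transfected with pBlue3'LTR-luc. […] Uninfected cells served as negative control. After about 18–20 h, cells were PBS-rinsed and lysed, and Tat-driven luciferase was measured.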

CHO [11] = assay: Binding affinity to CCR5-hMOR heterodimer in CHO cells co-expressing CD4 and luciferase reporter assessed as inhibition of CD4-gp120 complex interaction with receptor dimer by measuring inhibition of cell-cell fusion process at 3000 nM measured after co-incubation of CHO cells with HEK293 cells …; type: cell-based; conditions: time 18.0 hrs
CHO [12] = assay: as above; type: cell-based; conditions: time 18.0 hrs; remark: listed apart in the source
[13] = test system: Human immunodeficiency virus 1; assay: Antiviral activity against HIV-1 SF162 infected in human astrocytes assessed as reduction in viral invasion by measuring decrease in Tat protein expression at 100 nM treated prior to viral infection and measured after 18 hrs by luciferase based assay; type: functional, organism-based; conditions: Astrocyte; procedure, shortened: as §2
[14] = test system: Human immunodeficiency virus 1; assay: Antiviral activity against HIV-1 SF162 infected in human astrocytes assessed as reduction in viral invasion by measuring decrease in Tat protein expression at 100 nM treated prior to viral infection and measured after 18 hrs by luciferase based assay relative to maraviroc in presence of morphine; type: functional, Astrocyte
Procedure, shortened: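 Primary human astrocytes carried the transfected pBlue3'LTR-luc reporter. […] Uninfected cells served as negative control. Lysates were taken about 18–20 h later after PBS rinses, and Tat expression was quantified by luciferase luminescence.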

[15] = test system: Human immunodeficiency virus 1; assay: Antiviral activity against HIV-1 SF162 infected in human astrocytes assessed as reduction in viral invasion by measuring decrease in Tat protein expression at 100 nM treated prior to viral infection and measured after 18 hrs by luciferase based assay relative to maraviroc; type: functional, Astrocyte
Procedure, shortened: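 Primary human astrocytes in 24-well plates were transfected with the LTR-luciferase reporter pBlue3'LTR-luc. […] Uninfected cells served as negative control. After about 18–20 h, cells were PBS-rinsed and lysed, and luciferase activity was read as Tat expression.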

[16] = test system: Human immunodeficiency virus 1; assay: Antiviral activity against HIV-1 BAL infected in human PBMC assessed as reduction in p24 production at 500 nM treated for 1 hr prior to viral infection and measured after 5 days by ELISA; type: functional, organism-based; conditions: time 5.0 day
Procedure, shortened: (§3)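 PBMCs were Ficoll-isolated from leukopak blood and grown in RPMI-1640 with 10% FBS; macrophages came from PBMCs given M-CSF 100 ng/mL for 6 days. Cells at 1 × 10^5/mL were stimulated with IL-2 (100 ng/mL) and PHA (5 µg/mL) for 48 h, then polybrene (2 µg/mL) for 30 min. Compound was added 1 h before R5 HIV-1 BaL (p24 1000 pg/mL). Supernatant and RIPA-lysate p24 were measured by ELISA at day 5.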

CHO [17] = assay: Antagonist activity at CCR5 receptor in CHO cells co-expressing hMOR, CD4 and luciferase reporter assessed as inhibition of CD4-gp120 complex interaction with receptor dimer by measuring inhibition of cell-cell fusion process at 100 nM measured after co-incubation of CHO cells with HEK293 cells …; type: cell-based; conditions: Cricetulus griseus, filed as antagonist, time 18.0 hrs
CHO [18] = assay: as above; type: cell-based; conditions: Cricetulus griseus, filed as antagonist, time 18.0 hrs; remark: listed apart in the source
[19] = test system: Human immunodeficiency virus 1; assay: Antiviral activity against HIV-1 BAL infected in human macrophages assessed as reduction in p24 production at 500 nM treated for 1 hr prior to viral infection and measured after 5 days by ELISA; type: functional, organism-based; conditions: Macrophage, time 5.0 day; procedure, shortened: as §3

Compound	IC50 (Mu-type opioid receptor [1])	Ki (Mu-type opioid receptor [2])	Activity [3]	IC50 [4]	other results
CNC(=O)COCC(=O)NCCCCCCCCCNC(=O)COCC(=O)N[C@@H]1CC[C@@]2(O)[C@H]3Cc4ccc(O)c5c4[C@@]2(CCN3CC2CC2)[C@H]1O5	41.4 nM	1.11 nM			
CNC(=O)COCC(=O)NCCCCCCCCCNC(=O)COCC(=O)Nc1ccc([C@H](CCN2[C@@H]3CC[C@H]2C[C@@H](n2c(C)nnc2C(C)C)C3)NC(=O)C2CCC(F)(F)CC2)cc1			inactive	392 nM	
CNC(=O)COCC(=O)NCCCCCCCNC(=O)COCC(=O)Nc1cccc([C@H](CCN2[C@@H]3CC[C@H]2C[C@@H](n2c(C)nnc2C(C)C)C3)NC(=O)C2CCC(F)(F)CC2)c1			inactive	129 nM	
Cc1nnc(C(C)C)n1[C@H]1C[C@H]2CC[C@@H](C1)N2CC[C@H](NC(=O)C1CCC(F)(F)CC1)c1ccc(NC(=O)COCC(=O)NCCCCCCCCCNC(=O)COCC(=O)N[C@@H]2CC[C@@]3(O)[C@H]4Cc5ccc(O)c6c5[C@@]3(CCN4CC3CC3)[C@H]2O6)cc1	21.9 nM	6.49 nM	inactive	543 nM	Activity [5]: Active; Activity [6]: Active; Activity [7]: Active
CNC(=O)COCC(=O)NCCCCCNC(=O)COCC(=O)N[C@@H]1CC[C@@]2(O)[C@H]3Cc4ccc(O)c5c4[C@@]2(CCN3CC2CC2)[C@H]1O5	92.1 nM	0.78 nM			
Cc1nnc(C(C)C)n1[C@H]1C[C@H]2CC[C@@H](C1)N2CC[C@H](NC(=O)C1CCC(F)(F)CC1)c1ccc(NC(=O)COCC(=O)NCCCCCNC(=O)COCC(=O)N[C@@H]2CC[C@@]3(O)[C@H]4Cc5ccc(O)c6c5[C@@]3(CCN4CC3CC3)[C@H]2O6)cc1	21.8 nM	3.8 nM	inactive	2410 nM	Activity [5]: inactive; Activity [8]: inactive; Activity [7]: Active
CNC(=O)COCC(=O)NCCCCCCCNC(=O)COCC(=O)N[C@@H]1CC[C@@]2(O)[C@H]3Cc4ccc(O)c5c4[C@@]2(CCN3CC2CC2)[C@H]1O5		9.2 nM			
CNC(=O)COCC(=O)NCCCCCCCNC(=O)COCC(=O)Nc1ccc([C@H](CCN2[C@@H]3CC[C@H]2C[C@@H](n2c(C)nnc2C(C)C)C3)NC(=O)C2CCC(F)(F)CC2)cc1			inactive	622 nM	Ki [9]: 151 nM
CNC(=O)COCC(=O)NCCCCCNC(=O)COCC(=O)Nc1ccc([C@H](CCN2[C@@H]3CC[C@H]2C[C@@H](n2c(C)nnc2C(C)C)C3)NC(=O)C2CCC(F)(F)CC2)cc1			inactive	948 nM	
Cc1nnc(C(C)C)n1[C@H]1C[C@H]2CC[C@@H](C1)N2CC[C@H](NC(=O)C1CCC(F)(F)CC1)c1cccc(NC(=O)COCC(=O)NCCCCCCCNC(=O)COCC(=O)N[C@@H]2CC[C@@]3(O)[C@H]4Cc5ccc(O)c6c5[C@@]3(CCN4CC3CC3)[C@H]2O6)c1	17.1 nM	10 nM	inactive	1340 nM	
Cc1nnc(C(C)C)n1[C@H]1C[C@H]2CC[C@@H](C1)N2CC[C@H](NC(=O)C1CCC(F)(F)CC1)c1ccc(NC(=O)COCC(=O)NCCCCCCCNC(=O)COCC(=O)N[C@@H]2CC[C@@]3(O)[C@H]4Cc5ccc(O)c6c5[C@@]3(CCN4CC3CC3)[C@H]2O6)cc1	40 nM	3.24 nM	inactive	126 nM	Activity [10]: Active; Ki [9]: 239 nM; Activity [5]: Active; Activity (CHO [11]): Active; Activity (CHO [12]): Active; Activity [13]: Active; Activity [8]: Active; fold change (FC) [14]: 7; fold change (FC) [15]: 3.3; Activity [7]: Active
Cc1nnc(C(C)C)n1[C@H]1C[C@H]2CC[C@@H](C1)N2CC[C@H](NC(=O)C1CCC(F)(F)CC1)c1ccccc1					Activity [10]: inactive; Activity [16]: Active; Activity (CHO [17]): Active; Activity (CHO [18]): Active; Activity [19]: Active; Activity [13]: Active
